Columns and labels:
Type in all cases: ADME
[1] = Spectral dissociation constant of the compound.; conditions: read-out: Ks
Outline: (§1)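 Type I difference spectra recorded at 350–500 nm in washed liver microsomes from fed, untreated 180–250 g male CD rats, 3 mg protein/mL in 0.15 M KCl-0.05 M Tris. Split-beam cuvettes were warmed to 37 °C for 5 min, then substrate added stepwise to the sample side and buffer to the reference. Ks came from double-reciprocal plots of the 390–420 nm absorbance difference. Triplicate determinations.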

[2] = Maximum optimal dose expressed as OD max X 10e-(2/3) mg; outline: as §1
[3] = Michaelis constant in N-demethylation.
Outline: (§2)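 Male CD rat hepatic microsomes (1 mg protein/mL) in 0.15 M KCl-0.05 M Tris with 5 mM MgCl2 and an NADPH-generating system (0.33 mM NADP, 5.5 mM glucose 6-phosphate, 0.67 U/mL G6PDH). Incubated in air for 10 min at 37 °C. Formaldehyde measured colorimetrically with acetylacetone at 412 nm, correcting for substrate-free blanks. Km and Vmax taken from triplicates at 11 substrate concentrations.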

[4] = Michaelis constant in O-dealkylation.
Outline: (§3)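 Octyl[6-3H]morphine N- and O-dealkylation assayed radiometrically in rat liver microsomes (1 mg protein/mL). Triplicate 20-min incubations used eight substrate concentrations from 0.1 to 1.0 mM. Reactions were stopped with acetone and extracted, then metabolites were located by UV, scraped and counted by scintillation. Km and Vmax came from Lineweaver-Burk plots, averaged over three separate studies.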

[5] = Vmax value in N-demethylation.; outline: as §2
[6] = Vmax value in O-dealkylation.; outline: as §3
[7] = Rate of ethylmorphine N-demethylase in the presence of various concentrations (uM) at 0 uM concentration.
Outline: (§4)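 2 mM 3-O-ethylmorphine was N-demethylated for 10 min at 37 °C by male CD rat liver microsomes (1 mg protein/mL) with an NADPH-generating system, with 0, 20, 200 or 2000 μM added decyl or dodecyl analogue. Formaldehyde was read colorimetrically at 412 nm. Rate is nmol/min/mg protein, from triplicate incubations.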

[8] = Rate of ethylmorphine N-demethylase in the presence of various concentrations (uM) at 20 uM concentration.; outline: as §4
[9] = Rate of ethylmorphine N-demethylase in the presence of various concentrations (uM) at 200 uM concentration.; outline: as §4
[10] = Spectral dissociation constant of the compound; ND = no detectable binding spectra.; outline: as §1
[11] = Rate of ethylmorphine N-demethylase in the presence of various concentrations (uM) at 2000 uM concentration.; outline: as §4
[12] = Maximum optimal dose expressed as OD max X 10e-(2/3) mg; ND = no detectable binding spectra.; outline: as §1

`CCCCCOc1ccc2c3c1OC1C(O)C=CC4C(C2)N(C)CCC341.Cl` (configuration not stated) showed a Kd [1] of 14.6 µM and an OD max [2] of 2 mg.

`CCOc1ccc2c3c1OC1C(O)C=CC4C(C2)N(C)CCC341.Cl` (configuration not stated) showed a Km [3] of 245 µM, a Km [4] of 55 µM and a Kd [1] of 29.1 µM. It also gave an OD max [2] of 1.9 mg, a Vmax [5] of 9.31 nM/min and a Vmax [6] of 1.86 nM/min.

With `CCCOc1ccc2c3c1OC1C(O)C=CC4C(C2)N(C)CCC341.Cl` (configuration not stated) the Kd [1] was 28.4 µM and the OD max [2] was 1.8 mg.

For `CCCCOc1ccc2c3c1OC1C(O)C=CC4C(C2)N(C)CCC341.Cl` (configuration not stated), the Kd [1] was 18.1 µM and the OD max [2] was 2.06 mg.

Work on `CCCCCCCCCCCCOc1ccc2c3c1OC1C(O)C=CC4C(C2)N(C)CCC341.Cl` (configuration not stated) yielded a Rate [7] of 8.92 nM/min, a Rate [8] of 8.81 nM/min and a Rate [9] of 8.98 nM/min. The Ks [10] was “No detectable binding spectra”, the Rate [11] was 9.06 nM/min and the OD max [12] was “No detectable binding spectra”.

`CCCCCCCCOc1ccc2c3c1OC1C(O)C=CC4C(C2)N(C)CCC341.Cl` (configuration not stated) showed a Km [3] of 67 µM, a Km [4] of 125 µM and a Kd [1] of 8.8 µM. For the same compound, the OD max [2] was 2.1 mg, the Vmax [5] was 1.98 nM/min and the Vmax [6] was 3.57 nM/min.

With `CCCCCCOc1ccc2c3c1OC1C(O)C=CC4C(C2)N(C)CCC341.Cl` (configuration not stated) the Kd [1] was 12.8 µM and the OD max [2] was 1.9 mg.

`CCCCCCCCCCOc1ccc2c3c1OC1C(O)C=CC4C(C2)N(C)CCC341.Cl` (configuration not stated) showed a Rate [7] of 9.11 nM/min, a Rate [8] of 8.92 nM/min and a Rate [9] of 9.12 nM/min. The Ks [10] was “No detectable binding spectra”, the Rate [11] was 9.22 nM/min and the OD max [12] was “No detectable binding spectra”.

`CCCCCCCCCOc1ccc2c3c1OC1C(O)C=CC4C(C2)N(C)CCC341.Cl` (configuration not stated) gave a Kd [1] of 7.6 µM and an OD max [2] of 2.15 mg.

`CCCCCCCOc1ccc2c3c1OC1C(O)C=CC4C(C2)N(C)CCC341.Cl` (configuration not stated) showed a Kd [1] of 11.4 µM and an OD max [2] of 1.8 mg.

Work on `COc1ccc2c3c1O[C@H]1[C@@H](O)C=C[C@H]4[C@@H](C2)N(C)CC[C@@]341.O=S(=O)(O)O` yielded an OD max [2] of 1.85 mg.

— ChEMBL document CHEMBL1122317, “Role of substrate lipophilicity on the N-demethylation and type I binding of 3-O-alkylmorphine analogues” (J Med Chem, 1983)
